We go through ten compounds from ChEMBL document CHEMBL4480394, “Benzimidazolone-based selective σ2 receptor ligands: Synthesis and pharmacological evaluation” (Eur J Med Chem, 2019).

The target in experiment [1] is Sigma non-opioid intracellular receptor 1 (Rattus norvegicus, UniProt Q9R0C9). Briefly: Displacement of [3H](+)-pentazocine from sigma1 receptor in rat brain membranes after 120 mins by radioligand binding assay. Format: cell membranes.
The target in experiment [2] is T1, Sigma intracellular receptor 2 (Rattus norvegicus, UniProt Q5U3Y7).
T1 sequence (Q5U3Y7 whole entry): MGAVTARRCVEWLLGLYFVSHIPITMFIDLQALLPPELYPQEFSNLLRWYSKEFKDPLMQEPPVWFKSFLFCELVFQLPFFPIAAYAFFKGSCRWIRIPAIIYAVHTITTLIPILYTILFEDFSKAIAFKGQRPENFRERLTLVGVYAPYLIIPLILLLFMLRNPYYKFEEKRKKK
Put plainly: Displacement of [3H]-DTG from sigma2 receptor in rat brain membranes after 120 mins in presence of (+)-pentazocine by radioligand binding assay. Format: cell membranes. For orientation: Displacement assays read how much labelled ligand stays bound in the presence of the test substance.

The species entered for experiment [3] is Rattus norvegicus. Put plainly: Selectivity ratio of Ki for sigma1 receptor in rat brain membranes to Ki for sigma2 receptor in rat brain membranes. Format: cell membranes.
The target in experiment [4] is 5-hydroxytryptamine receptor 2A (Rattus norvegicus, UniProt P14842). Briefly: Displacement of [3H]ketanserin from 5-HT2 receptor in rat brain membranes after 120 mins by radioligand binding assay. In kind it is cell membranes. In outline: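 5-HT2 site in rat brain (minus cerebellum) membranes labeled with 2 nM [3H]ketanserin; 1 µM mianserin nonspecific. Glass-fiber filtration, Ki by Cheng-Prusoff; triplicate, mean ± SEM.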

Experiment [5] deals with Sodium-dependent dopamine transporter (Rattus norvegicus, UniProt P23977). Briefly: Displacement of [3H]WIN 35428 from dopamine transporter in rat striatal membranes after 120 mins by radioligand binding assay. In kind it is cell membranes, Striatum, Membrane.
In experiment [6] the target is Sodium-dependent serotonin transporter (Rattus norvegicus, UniProt P31652). Put plainly: Displacement of [3H]paroxetine from serotonin transporter in rat brainstem membranes after 120 mins by radioligand binding assay. Format: cell membranes. In outline: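 Rat brainstem membranes, 0.2 nM [3H]paroxetine; nonspecific with 1.5 µM imipramine. Ice-cold buffer stop, glass-fiber filtration, Cheng-Prusoff Ki; triplicate, mean ± SEM.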

Experiment [7] can be described thus: Displacement of [3H]nisoxetine from norepinephrine transporter in rat cerebral cortex membranes after 120 mins by radioligand binding assay. In kind it is cell membranes, Membrane.
For the next experiment, the target named is D(2) dopamine receptor (Rattus norvegicus, UniProt P61169). Put plainly: Displacement of [3H](-)-sulpiride from dopamine D2 receptor in rat brain membranes after 120 mins by radioligand binding assay. Format: cell membranes.
Another experiment addresses Glutamate NMDA receptor. Briefly: Displacement of [3H]TCP from NMDA receptor in rat brain membranes after 120 mins by radioligand binding assay. Format: cell membranes. In outline:
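PCP site of NMDA receptor in rat brain minus cerebellum membranes, 5 nM [3H]TCP; nonspecific with 10 µM cyclazocine.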

The target in another experiment is Opioid receptor (Rattus norvegicus, UniProt P33533+P34975+P33535). Briefly: Displacement of [3H]bremazocine from opioid receptor in rat brain membranes after 120 mins by radioligand binding assay. In kind it is cell membranes.
For experiment [8], the species on record is Rattus norvegicus. Briefly: Selectivity ratio of Ki for 5-HT2 receptor in rat brain membranes to Ki for sigma2 receptor in rat brain membranes. In kind it is cell membranes.
In another experiment the test system is Mus musculus. Put plainly: Anticonvulsant activity in ip dosed Swiss Webster mouse assessed as reduction in cocaine-induced convulsion pretreated for 15 mins followed by cocaine-challenge and measured for 30 mins. In kind it is functional, organism-based.

As a reminder, the Ki is a dissociation constant, usually derived from enzyme kinetics or from competition with a known ligand.

Sigma non-opioid intracellular receptor 1, sequence (Q9R0C9 whole entry): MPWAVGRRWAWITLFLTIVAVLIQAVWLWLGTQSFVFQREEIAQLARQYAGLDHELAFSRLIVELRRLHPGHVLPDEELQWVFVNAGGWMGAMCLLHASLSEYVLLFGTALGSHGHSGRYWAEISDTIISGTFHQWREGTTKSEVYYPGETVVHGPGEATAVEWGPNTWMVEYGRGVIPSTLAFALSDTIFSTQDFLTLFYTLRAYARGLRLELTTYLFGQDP
D(2) dopamine receptor, sequence (P61169 whole entry): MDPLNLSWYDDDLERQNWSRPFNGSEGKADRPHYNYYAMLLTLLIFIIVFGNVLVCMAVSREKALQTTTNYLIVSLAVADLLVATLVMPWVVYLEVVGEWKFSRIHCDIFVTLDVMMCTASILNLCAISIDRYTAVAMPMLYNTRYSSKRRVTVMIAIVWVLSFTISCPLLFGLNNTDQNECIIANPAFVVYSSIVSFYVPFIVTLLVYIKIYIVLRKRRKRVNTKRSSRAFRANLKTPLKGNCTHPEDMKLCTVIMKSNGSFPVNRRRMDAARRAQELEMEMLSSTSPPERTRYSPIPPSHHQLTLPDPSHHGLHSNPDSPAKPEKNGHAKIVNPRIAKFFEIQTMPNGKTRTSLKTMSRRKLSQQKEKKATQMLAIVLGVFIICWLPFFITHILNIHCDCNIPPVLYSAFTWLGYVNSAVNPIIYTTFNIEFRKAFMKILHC
Sodium-dependent serotonin transporter, sequence (P31652 whole entry): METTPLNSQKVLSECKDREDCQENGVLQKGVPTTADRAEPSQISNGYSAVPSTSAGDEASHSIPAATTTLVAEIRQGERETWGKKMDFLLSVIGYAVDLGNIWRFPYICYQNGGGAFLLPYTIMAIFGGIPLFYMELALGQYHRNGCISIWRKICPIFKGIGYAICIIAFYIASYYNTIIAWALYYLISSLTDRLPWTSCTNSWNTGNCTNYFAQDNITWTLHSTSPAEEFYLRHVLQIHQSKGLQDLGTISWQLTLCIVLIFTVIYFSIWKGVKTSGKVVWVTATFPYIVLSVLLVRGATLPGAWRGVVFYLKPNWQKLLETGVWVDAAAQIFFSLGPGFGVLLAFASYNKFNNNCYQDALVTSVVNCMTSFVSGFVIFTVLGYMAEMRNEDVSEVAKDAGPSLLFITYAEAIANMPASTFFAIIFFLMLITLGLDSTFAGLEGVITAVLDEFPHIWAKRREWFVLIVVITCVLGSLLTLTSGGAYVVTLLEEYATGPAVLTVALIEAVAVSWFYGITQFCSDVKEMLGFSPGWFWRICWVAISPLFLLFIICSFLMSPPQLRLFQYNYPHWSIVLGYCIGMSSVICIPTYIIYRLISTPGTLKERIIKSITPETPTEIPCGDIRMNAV
Sodium-dependent dopamine transporter, sequence (P23977 whole entry): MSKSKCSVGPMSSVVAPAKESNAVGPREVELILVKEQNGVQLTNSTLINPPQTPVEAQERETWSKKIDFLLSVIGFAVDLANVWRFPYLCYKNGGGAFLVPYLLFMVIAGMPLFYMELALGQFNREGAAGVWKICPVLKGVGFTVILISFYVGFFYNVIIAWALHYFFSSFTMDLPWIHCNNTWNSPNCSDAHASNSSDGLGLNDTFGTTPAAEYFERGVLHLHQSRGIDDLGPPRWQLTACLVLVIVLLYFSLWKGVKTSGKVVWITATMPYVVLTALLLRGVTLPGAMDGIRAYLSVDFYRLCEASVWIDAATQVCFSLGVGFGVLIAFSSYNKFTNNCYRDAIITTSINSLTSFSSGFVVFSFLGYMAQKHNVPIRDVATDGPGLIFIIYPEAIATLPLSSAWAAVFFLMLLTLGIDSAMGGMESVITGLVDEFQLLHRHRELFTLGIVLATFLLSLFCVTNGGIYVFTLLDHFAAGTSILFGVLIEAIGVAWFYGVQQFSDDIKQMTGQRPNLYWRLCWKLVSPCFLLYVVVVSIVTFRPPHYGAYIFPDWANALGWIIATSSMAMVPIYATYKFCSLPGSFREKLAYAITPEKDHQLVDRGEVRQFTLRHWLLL
5-hydroxytryptamine receptor 2A, sequence (P14842 whole entry): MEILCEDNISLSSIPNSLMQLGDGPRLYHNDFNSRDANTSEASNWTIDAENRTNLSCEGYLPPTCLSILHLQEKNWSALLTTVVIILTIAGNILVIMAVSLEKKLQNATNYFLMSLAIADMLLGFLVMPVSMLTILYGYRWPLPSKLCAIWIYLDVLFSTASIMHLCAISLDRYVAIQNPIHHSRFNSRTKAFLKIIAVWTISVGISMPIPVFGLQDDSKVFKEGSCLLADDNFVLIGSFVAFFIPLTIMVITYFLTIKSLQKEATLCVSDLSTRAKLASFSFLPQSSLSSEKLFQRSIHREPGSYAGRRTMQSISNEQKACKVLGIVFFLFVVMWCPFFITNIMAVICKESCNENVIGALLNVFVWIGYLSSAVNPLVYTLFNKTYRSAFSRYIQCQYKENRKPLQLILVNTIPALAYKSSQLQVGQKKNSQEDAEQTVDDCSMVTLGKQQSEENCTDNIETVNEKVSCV

Take `CCCCCCCCCCn1c(=O)n(CCCCN2CCN(c3ccc(F)cc3)CC2)c2ccc(C(C)=O)cc21`: the Ki stood at 988 nM in [1] and 32.5 nM in [2]. For the same compound, the Ratio Ki in the experiment filed under Rattus norvegicus [3] turned out to be 30.4.
For `CC(=O)c1ccc2c(c1)[nH]c(=O)n2CCCCN1CCN(c2ccc(F)cc2)CC1`, the inhibition constant Ki was 166 nM in experiment [1] and 28.5 nM in experiment [2]. For the same compound, the Ratio Ki in the experiment listed under Rattus norvegicus [3] is 5.8.
As to `CCCn1c(=O)n(CCCCN2CCN(c3ccc(F)cc3)CC2)c2ccc(C(C)=O)cc21`, the Ki in experiment [1] was 273 nM; in experiment [2] it was 1.81 nM. Further, the Ratio Ki in the experiment listed under Rattus norvegicus [3] turned out to be 151.
The corresponding values for `CCCCCCCCCCn1c(=O)n(CCCCN2CCN(c3ccc(F)cc3)CC2)c2ccccc21` are 724 nM, 4.55 nM and 159.
Taken in the same sequence, the figures for `CC(=O)c1ccc2c(c1)n(C)c(=O)n2CCCCN1CCN(c2ccc(F)cc2)CC1` were 72.3 nM, 7.6 nM and 9.5.
Consider `CCCCCn1c(=O)n(CCCCN2CCN(c3ccc(F)cc3)CC2)c2ccccc21`, for which the inhibition constant Ki in experiment [1] was 2270 nM; in experiment [2], 4.27 nM; in experiment [4], 250 nM; in [5], greater than 1000 nM; in experiment [6], 446 nM; in [7], greater than 10000 nM. Besides, the Ki at D(2) dopamine receptor was greater than 1000 nM; at Glutamate NMDA receptor it was greater than 10000 nM; at Opioid receptor it was greater than 10000 nM. Moreover, in the experiment listed under Rattus norvegicus [3], the Ratio Ki worked out at 532.
With `Cn1c(=O)n(CCCCN2CCN(c3ccc(F)cc3)CC2)c2ccccc21`, the Ki in experiment [2] is 2.05 nM.
Regarding `CCCCCn1c(=O)n(CCCCN2CCN(c3ccc(F)cc3)CC2)c2ccc(C(C)=O)cc21`, the results for the inhibition constant Ki in [1] and in experiment [2] were 299 nM and 2.15 nM, respectively. For the same compound, the Ratio Ki in the experiment filed under Rattus norvegicus [3] was 139.
On to `O=c1[nH]c2ccccc2n1CCCCN1CCN(c2ccc(F)cc2)CC1`, for which the inhibition constant (Ki) is 144 nM in experiment [1] and 18.4 nM in experiment [2].
With `CCCn1c(=O)n(CCCCN2CCN(c3ccc(F)cc3)CC2)c2ccccc21`, the inhibition constant (Ki) in [1] is 752 nM; in experiment [2], 0.66 nM; in experiment [4], 54.7 nM; in [5], greater than 1000 nM; in experiment [6], greater than 1000 nM; in experiment [7], greater than 10000 nM. Also, the inhibition constant Ki on D(2) dopamine receptor, on Glutamate NMDA receptor and at Opioid receptor was greater than 10000 nM each time. For the same compound, the Ratio Ki in the experiment listed under Rattus norvegicus [3] was determined as 1140; in the experiment listed under Rattus norvegicus [8], 83. In the experiment on Mus musculus, the Activity entry was “Dose-dependent effect”.
